{"data": "Measured values of several laboratories", "target": "NT-3 growth factor receptor (NTRK3, Homo sapiens, UniProt Q16288)", "note": "Protocols differ between the studies behind these lines."}
{"Compound": "C#Cc1n[nH]c2c(-c3cn([C@@H](C)c4ccccc4)c(=O)[nH]c3=O)cc(F)cc12", "assay": "enzyme activity, inhibitor", "setting": "0.1 µM", "endpoint": "inhibition", "value": "11.4%"}
{"Compound": "Cn1cc(-c2cc(F)cc(N3CCn4c(cc5c4CCCC5)C3=O)c2CO)cc(Nc2ccc(N3CCN(C4COC4)CC3)cn2)c1=O", "assay": "enzyme activity, inhibitor", "setting": "0.1 µM", "endpoint": "inhibition", "value": "15%"}
{"Compound": "COc1ncccc1-c1cnn2ccc(N3CCN(C(=O)OC(C)C)CC3)nc12", "assay": "binding, competition with immobilised ligand", "setting": "1 µM", "endpoint": "remaining binding", "value": "50%"}
{"Compound": "Cn1cncc1[C@@](O)(COc1ccc(C#N)cc1-c1ccc(OC(F)(F)F)cc1)c1ccc(C#N)cc1", "assay": "cell-free assay, competition with immobilised ligand", "setting": "1 µM", "endpoint": "remaining binding", "value": "99%"}
{"Compound": "C#Cc1n[nH]c2c(-c3cn(C(C)c4ccccn4)c(=O)[nH]c3=O)cc(F)cc12 (centres unmarked)", "assay": "enzyme activity, inhibitor", "setting": "1 µM", "endpoint": "inhibition", "value": "12.3%"}
{"Compound": "Cn1cc(-c2cccc(N3CCc4c(sc5c4CC(C)(C)C5)C3=O)c2CO)cc(Nc2ccncn2)c1=O", "assay": "enzyme activity, inhibitor", "setting": "1 µM", "endpoint": "inhibition", "value": "-8%"}
{"Compound": "O=c1[nH]c2ccccc2n1C1CCN(Cc2ccc(-c3[nH]c4cc5ncnc5cc4nc3-c3ccccc3)cc2)CC1", "assay": "cell-free assay", "setting": "0.5 µM", "endpoint": "remaining signal", "value": "116%"}
{"Compound": "N#CC1(c2ccccn2)CCN(Cc2cc(C(=O)O)c(=O)n3ccccc23)CC1", "assay": "cell-free assay, competition with immobilised ligand", "setting": "1 µM", "endpoint": "remaining binding", "value": "70%"}
{"Compound": "Cc1nn(C)cc1-c1nc2c(N3CCN(Cc4ccc(Cl)cc4)CC3)c(Cl)cnc2[nH]1", "assay": "binding, competition with immobilised ligand", "setting": "1 µM", "endpoint": "remaining binding", "value": "57%"}
{"Compound": "Nc1ncc(-c2nc(N3CCOCC3)nc(N3CCOCC3)n2)c(C(F)F)n1", "assay": "cell-free assay, competition with immobilised ligand", "setting": "10 µM", "endpoint": "remaining binding", "value": "87%"}
{"Compound": "CC(C)(C)c1cc(C=C(C#N)C#N)cc(Br)c1O", "assay": "enzyme activity, inhibitor", "setting": "0.5 µM", "endpoint": "remaining activity", "value": "104%"}
